We go through nine compounds from ChEMBL document CHEMBL3102798, “Stapled Vasoactive Intestinal Peptide (VIP) Derivatives Improve VPAC2 Agonism and Glucose-Dependent Insulin Secretion” (ACS Med Chem Lett, 2013).

Data set [1] addresses T1, Vasoactive intestinal polypeptide receptor 2 (Homo sapiens, UniProt P41587).
T1 sequence (P41587 whole entry): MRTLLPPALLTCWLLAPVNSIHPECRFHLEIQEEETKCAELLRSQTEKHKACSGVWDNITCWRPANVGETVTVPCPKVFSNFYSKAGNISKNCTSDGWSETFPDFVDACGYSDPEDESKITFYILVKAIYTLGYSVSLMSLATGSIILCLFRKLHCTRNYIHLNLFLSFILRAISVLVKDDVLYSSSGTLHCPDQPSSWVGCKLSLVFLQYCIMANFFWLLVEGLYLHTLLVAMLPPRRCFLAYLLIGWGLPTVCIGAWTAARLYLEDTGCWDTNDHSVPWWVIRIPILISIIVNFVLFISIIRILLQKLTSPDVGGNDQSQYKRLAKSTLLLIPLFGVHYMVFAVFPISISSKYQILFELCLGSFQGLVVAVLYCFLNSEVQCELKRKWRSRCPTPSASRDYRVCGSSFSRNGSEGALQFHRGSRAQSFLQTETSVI
In words: Agonist activity at human VPAC2 expressed in CHO Flp-in cells assessed as accumulation of cAMP after 30 mins by TR-FRET assay. It is filed as functional, cell-based. (In general: TR-FRET usually uses a lanthanide donor and a delayed reading to cut background.)

Another data set deals with Pancreatic islet. In words: Induction of 8 mM glucose-induced insulin secretion in Han Wistar rat pancreatic islets at 10 to 100 nM after 2 hrs by HTRF assay. Type of data set: functional. The method, boiled down: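 Isolated rat pancreatic islets were incubated with peptide in 8 mM glucose, and insulin secretion was measured. Data are mean ±SE (n > 3), and significance was tested against vehicle-treated samples.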

Data set [2] can be described thus: Stability of the compound in phosphate buffer assessed as compound remaining at pH 7.4 after 15 mins by LC-MS-MS analysis in presence of trypsin. Type of data set: ADME. Particulars: phosphate buffer with trypsin, read-out: Stability.
Data set [3] is described as follows: Apparent passive permeability across apical to basolateral side in human Caco2 cells at 10 uM after 30 to 60 mins by LC/MS analysis. It is filed as ADME, cell-based. Particulars: Caco-2. A general note: Passage across Caco-2 layers is used to estimate intestinal permeability.

The source made the active and inactive calls. No cut-off for these calls is given here. Numbered stars: 1 amine (or outer) side, 2 acyl side, 3 side chain; on linkers, the order of the positions; unused ones are H or OH. Bridge positions count the residues as written; N and C are the ends. Square brackets hold non-standard residues; d marks the D form. Peptide text beside a SMILES is read from it. X1 = C[C@@](CCCCC=[*:3])(N[*:1])C(=O)[*:2]; S5 = C=CCCC[C@](C)(N)C(=O)O

Take `CC[C@H](C)[C@H](NC(=O)[C@H](CO)NC(=O)[C@H](CC(N)=O)NC(=O)[C@H](CC(C)C)NC(=O)[C@H](Cc1ccc(O)cc1)NC(=O)[C@H](CCCCN)NC(=O)[C@H](CCCCN)NC(=O)[C@@H](NC(=O)[C@H](C)NC(=O)[C@]1(C)CCCC/C=C\CCCC[C@](C)(NC(=O)[C@H](CCCNC(=N)N)NC(=O)[C@@H](NC(=O)[C@H](Cc2ccc(O)cc2)NC(=O)[C@H](CC(N)=O)NC(=O)[C@H](CC(=O)O)NC(=O)[C@@H](NC(=O)[C@H](Cc2ccccc2)NC(=O)[C@@H](NC(=O)[C@H](C)NC(=O)[C@H](CC(=O)O)NC(=O)[C@H](CO)NC(=O)[C@@H](N)Cc2cnc[nH]2)C(C)C)[C@@H](C)O)[C@@H](C)O)C(=O)N[C@@H](CCCNC(=N)N)C(=O)N[C@@H](CCCCN)C(=O)N[C@@H](CCC(N)=O)C(=O)N1)C(C)C)C(=O)N[C@@H](CC(C)C)C(=O)N[C@@H](CC(N)=O)C(=O)NCC(=O)N[C@@H](CCCCN)C(=O)O`: the EC50 (as a rule, the concentration at which the effect is half-maximal) in data set [1] was found to be 0.049 nM. Moreover, the outcome in the data set on Pancreatic islet was Active. Further, the remaining at 0.25 h in data set [2] turned out to be 1.5%. In data set [3], the Papp A→B (in general, the apparent permeability from the apical to the basolateral side of a cell layer) at 10 µM is under 0.1 ×10⁻⁶ cm/s.
With `C=CCCC[C@](C)(NC(=O)[C@H](CCC(N)=O)NC(=O)[C@H](CCCCN)NC(=O)[C@H](CCCN=C(N)N)NC(=O)[C@](C)(CCCC=C)NC(=O)[C@H](CCCN=C(N)N)NC(=O)[C@@H](NC(=O)[C@H](Cc1ccc(O)cc1)NC(=O)[C@H](CC(N)=O)NC(=O)[C@H](CC(=O)O)NC(=O)[C@@H](NC(=O)[C@H](Cc1ccccc1)NC(=O)[C@@H](NC(=O)[C@H](C)NC(=O)[C@H](CC(=O)O)NC(=O)[C@H](CO)NC(=O)[C@@H](N)Cc1cnc[nH]1)C(C)C)[C@@H](C)O)[C@@H](C)O)C(=O)N[C@@H](C)C(=O)N[C@H](C(=O)N[C@@H](CCCCN)C(=O)N[C@@H](CCCCN)C(=O)N[C@@H](Cc1ccc(O)cc1)C(=O)N[C@@H](CC(C)C)C(=O)N[C@@H](CC(N)=O)C(=O)N[C@@H](CO)C(=O)N[C@H](C(=O)N[C@@H](CC(C)C)C(=O)N[C@@H](CC(N)=O)C(=O)NCC(=O)N[C@@H](CCCCN)C(=O)O)[C@@H](C)CC)C(C)C`, the EC50 in data set [1] stood at 1.37 nM. The remaining at 0.25 h in data set [2] was 0.7%. Also, in data set [3], the Papp A→B at 10 µM is under 0.1 ×10⁻⁶ cm/s.
Take H-HSDAVFTDNYTRLRKQIAVKKYLNSILNGK-OH: in data set [1], the half-maximal effective concentration (EC50) is 0.14 nM. Besides, in data set [2], the remaining at 0.25 h stood at 0.3%. Further, in data set [3], the Papp A→B at 10 µM is under 0.1 ×10⁻⁶ cm/s.
For the compound H-HSDAVFTDNYTRLRKQIAVKEYLNKILNGK-OH, the EC50 in data set [1] worked out at 0.21 nM.
As to `CC[C@H](C)[C@H](NC(=O)[C@H](CCC(N)=O)NC(=O)[C@H](CCCCN)NC(=O)[C@H](CCCNC(=N)N)NC(=O)[C@H](CC(C)C)NC(=O)[C@H](CCCNC(=N)N)NC(=O)[C@@H](NC(=O)[C@H](Cc1ccc(O)cc1)NC(=O)[C@H](CC(N)=O)NC(=O)[C@H](CC(=O)O)NC(=O)[C@@H](NC(=O)[C@H](Cc1ccccc1)NC(=O)[C@@H](NC(=O)[C@H](C)NC(=O)[C@H](CC(=O)O)NC(=O)[C@H](CO)NC(=O)[C@@H](N)Cc1cnc[nH]1)C(C)C)[C@@H](C)O)[C@@H](C)O)C(=O)N[C@@H](C)C(=O)N[C@H](C(=O)N[C@@H](CCCCN)C(=O)N[C@H]1CCC(=O)NCCCC[C@@H](C(=O)N[C@H](C(=O)N[C@@H](CC(C)C)C(=O)N[C@@H](CC(N)=O)C(=O)NCC(=O)N[C@@H](CCCCN)C(=O)O)[C@@H](C)CC)NC(=O)[C@H](CC(N)=O)NC(=O)[C@H](CC(C)C)NC(=O)[C@H](Cc2ccc(O)cc2)NC1=O)C(C)C` (H-HSDAVFTDNYTRLRKQIAVKEYLNKILNGK-OH; lactam 21-25), the EC50 in data set [1] was 0.11 nM.
Regarding `CC[C@H](C)[C@H](NC(=O)[C@H](CCC(N)=O)NC(=O)[C@H](CCCCN)NC(=O)[C@H](CCCNC(=N)N)NC(=O)[C@H](CC(C)C)NC(=O)[C@H](CCCNC(=N)N)NC(=O)[C@@H](NC(=O)[C@H](Cc1ccc(O)cc1)NC(=O)[C@H](CC(N)=O)NC(=O)[C@H](CC(=O)O)NC(=O)[C@@H](NC(=O)[C@H](Cc1ccccc1)NC(=O)[C@@H](NC(=O)[C@H](C)NC(=O)[C@H](CC(=O)O)NC(=O)[C@H](CO)NC(=O)[C@@H](N)Cc1cnc[nH]1)C(C)C)[C@@H](C)O)[C@@H](C)O)C(=O)N[C@@H](C)C(=O)N[C@H](C(=O)N[C@@H](CCCCN)C(=O)N[C@@H](CCCCN)C(=O)N[C@@H](Cc1ccc(O)cc1)C(=O)N[C@@H](CC(C)C)C(=O)N[C@@]1(C)CCCC/C=C\CCCC[C@@](C)(C(=O)NCC(=O)N[C@@H](CCCCN)C(=O)O)NC(=O)[C@H](CC(C)C)NC(=O)[C@H]([C@@H](C)CC)NC(=O)[C@H](CO)NC1=O)C(C)C` (H-HSDAVFTDNYTRLRKQIAVKKYL[X1]SIL[X1]GK-OH; staple (Z) 24-28), the EC50 in data set [1] worked out at 0.39 nM.
With H-HSDAVFTDNYTRERKQKAVKKYLNSILNGK-OH, the EC50 in data set [1] stood at 6.6 nM.
Turning to `CC[C@H](C)[C@H](NC(=O)[C@H](CCC(N)=O)NC(=O)[C@H](CCCCN)NC(=O)[C@H](CCCNC(=N)N)NC(=O)[C@H](CC(C)C)NC(=O)[C@H](CCCNC(=N)N)NC(=O)[C@@H](NC(=O)[C@H](Cc1ccc(O)cc1)NC(=O)[C@H](CC(N)=O)NC(=O)[C@H](CC(=O)O)NC(=O)[C@@H](NC(=O)[C@H](Cc1ccccc1)NC(=O)[C@@H](NC(=O)[C@H](C)NC(=O)[C@H](CC(=O)O)NC(=O)[C@H](CO)NC(=O)[C@@H](N)Cc1cnc[nH]1)C(C)C)[C@@H](C)O)[C@@H](C)O)C(=O)N[C@@H](C)C(=O)N[C@H](C(=O)N[C@@H](CCCCN)C(=O)N[C@@]1(C)CCCC/C=C\CCCC[C@@](C)(C(=O)N[C@H](C(=O)N[C@@H](CC(C)C)C(=O)N[C@@H](CC(N)=O)C(=O)NCC(=O)N[C@@H](CCCCN)C(=O)O)[C@@H](C)CC)NC(=O)[C@H](CC(N)=O)NC(=O)[C@H](CC(C)C)NC(=O)[C@H](Cc2ccc(O)cc2)NC1=O)C(C)C` (H-HSDAVFTDNYTRLRKQIAVK[X1]YLN[X1]ILNGK-OH; staple (Z) 21-25), the EC50 in data set [1] worked out at 1.52 nM.
On the same count and under the same terms, the result for `C=CCCC[C@](C)(NC(=O)[C@H](CCCCN)NC(=O)[C@@H](NC(=O)[C@H](C)NC(=O)[C@@H](NC(=O)[C@H](CCC(N)=O)NC(=O)[C@H](CCCCN)NC(=O)[C@H](CCCN=C(N)N)NC(=O)[C@H](CC(C)C)NC(=O)[C@H](CCCN=C(N)N)NC(=O)[C@@H](NC(=O)[C@H](Cc1ccc(O)cc1)NC(=O)[C@H](CC(N)=O)NC(=O)[C@H](CC(=O)O)NC(=O)[C@@H](NC(=O)[C@H](Cc1ccccc1)NC(=O)[C@@H](NC(=O)[C@H](C)NC(=O)[C@H](CC(=O)O)NC(=O)[C@H](CO)NC(=O)[C@@H](N)Cc1cnc[nH]1)C(C)C)[C@@H](C)O)[C@@H](C)O)[C@@H](C)CC)C(C)C)C(=O)N[C@@H](Cc1ccc(O)cc1)C(=O)N[C@@H](CC(C)C)C(=O)N[C@@H](CC(N)=O)C(=O)N[C@@](C)(CCCC=C)C(=O)N[C@H](C(=O)N[C@@H](CC(C)C)C(=O)N[C@@H](CC(N)=O)C(=O)NCC(=O)N[C@@H](CCCCN)C(=O)O)[C@@H](C)CC` (H-HSDAVFTDNYTRLRKQIAVK[S5]YLN[S5]ILNGK-OH) reads 3.8 nM.
